According to ChEMBL document CHEMBL3400140, “Design, synthesis, and structure-activity relationships of 1-ethylpyrazole-3-carboxamide compounds as novel hypoxia-inducible factor (HIF)-1 inhibitors” (Bioorg Med Chem, 2015):
Calls of active or inactive are those of the source. No cut-off for these calls is given here.

Columns and labels:
[1] = Inhibition of cell proliferation of human HT1080 cells after 72 hrs by WST-8 dye based cell counting assay; type: functional; conditions: HT-1080, 72 h
How it was run: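 HT1080 cells seeded at 1.0 × 10³/well and kept under hypoxia (1% O₂); growth read 72 h after compound addition with WST-8 reagent, absorbance at 450 nm.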

[2] = target: T1, Hypoxia inducible factors; HIF-1-alpha, HIF-2-alpha (Homo sapiens, UniProt Q16665+Q99814); test: Inhibition of HIF1 in human HT1080 cells transfected with 5xHRE/pGL3/VEGF/E1b reporter plasmid pre-incubated for 1 hr followed by incubation under hypoxia conditions for 24 hrs by HRE-driven luciferase reporter gene assay; type: cell-based; conditions: for IC50: ht-1080
[3] = tested on: HT-1080; test: Inhibition of cell migration of scratched human HT1080 cells monolayers at 100 uM after 48 hrs by phase contrast microscopy based wound-healing assay; type: functional
[4] = target: T1, Hypoxia inducible factors; HIF-1-alpha, HIF-2-alpha; test: Inhibition of HIF1-mediated carbonic anhydrase 9 gene expression in human HT1080 cells at 100 uM after 16 hrs by real time PCR method; type: cell-based; conditions: HT-1080
How it was run: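 HT1080 cells exposed to compounds at 100 µM for 16 h; CAIX mRNA measured by quantitative PCR normalized to 18S rRNA, expressed relative to the normoxic value.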

[5] = tested on: HT-1080; test: Effect on HIF-1beta gene expression in human HT1080 cells up to 100 uM after 4 hrs by real time PCR method; type: functional, cell-based
How it was run: (§1)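 HT1080 cells treated 4 h with compound; mRNA of CAIX, HIF-1a and HIF-1b quantified by real-time PCR, normalized to 18S rRNA and expressed relative to DMSO-treated cells.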

[6] = tested on: HT-1080; test: Effect on HIF-1alpha gene expression in human HT1080 cells up to 100 uM after 4 hrs by real time PCR method; type: functional, cell-based; how it was run: as §1
[7] = target: T1, Hypoxia inducible factors; HIF-1-alpha, HIF-2-alpha; test: Inhibition of HIF1-mediated carbonic anhydrase 9 gene expression in human HT1080 cells at 1 to 100 uM after 4 hrs by real time PCR method; type: cell-based; conditions: HT-1080; how it was run: as §1

Row | Structure (SMILES) | IC50 [1] [µM] | IC50 [2] [µM] | inhibition [3] | inhibition [4] | Activity [5] | inhibition ([2]; HT-1080) | Activity [6] | inhibition [7]
1 | CCn1cc(NC(=O)c2ccc(Cn3cccn3)o2)c(C(N)=O)n1 | 75.1 | 81.8 | – | – | – | – | – | –
2 | CCn1cc(NC(=O)c2ccc(Cn3nc(C)c(Br)c3C)o2)c(C(N)=O)n1 | 7 | 8.1 | Active | Active | – | – | – | –
3 | CCn1cc(NC(=O)c2ccc(Cn3nc(C)cc3C)s2)c(C(N)=O)n1 | > 100 | > 100 | – | – | – | – | – | –
4 | CCn1cc(NC(=O)c2ccc(Cc3c(C)noc3C)o2)c(C(N)=O)n1 | > 100 | > 100 | – | – | – | – | – | –
5 | CCn1cc(NC(=O)c2ccc(Cn3nc(C)c(Cl)c3C)o2)c(C(N)=O)n1 | 7.4 | 8.7 | Active | Active | – | – | – | –
6 | Cc1cc(C)n(Cc2ccc(C(=O)Nc3c[nH]nc3C(N)=O)o2)n1 | 66.6 | 71.6 | – | – | – | – | – | –
7 | CCn1cc(NC(=O)c2cccc(Cn3nc(C)cc3C)c2)c(C(N)=O)n1 | 50.2 | 72 | – | – | – | – | – | –
8 | CCn1cc(NC(=O)c2ccc(Cn3nc(C)cc3C)o2)c(C(=O)N(C)C)n1 | 75 | > 100 | – | – | – | – | – | –
9 | CCn1cc(NC(=O)c2ccc(Cn3nc(C)cc3C)o2)c(C(=O)NC)n1 | 18.1 | 19.4 | – | – | – | – | – | –
10 | CCn1ncc(NC(=O)c2ccc(Cn3nc(C)cc3C)o2)c1C(N)=O | > 100 | > 100 | – | inactive | – | – | – | –
11 | Cc1cc(C)n(Cc2ccc(C(=O)Nc3cnn4c3C(=O)NCC4)o2)n1 | > 100 | > 100 | – | – | – | – | – | –
12 | CCn1cc(NC(=O)c2ccc(Cn3nc(C)cc3C)o2)c(C(N)=O)n1 | 15.1 | 19.1 | Active | – | inactive | Dose-dependent effect | inactive | Dose-dependent effect
